Experimental data of several laboratories.
Protocols differ between the studies behind these lines.
Target: Tyrosine-protein kinase SYK (SYK, Homo sapiens, UniProt P43405)

Cc1ccc(NC(=O)c2ccc(C)c(C(F)(F)F)c2)cc1C#Cc1nn(C2CCC(O)CC2)c2ncnc(N)c12 (centres unmarked)
remaining signal (cell-free assay; 10 µM): 95%

N#CCCc1ccc2c(c1)-c1[nH]c3ccc([N+](=O)[O-])cc3c1CC(=O)N2
remaining signal (cell-free assay; 0.5 µM): 58%

COc1cc(Nc2cnc(C#N)c(O[C@H](C)CN(C)C)n2)ncc1-c1cnn(C)c1
remaining activity (enzyme activity; inhibitor; radiometric; 1 µM): 93%

CC(C)(C)c1nc2c(s1)c1nc(N)ncc1c1ccc(NS(=O)(=O)c3c(F)cccc3F)c(F)c12
remaining activity (enzyme activity; inhibitor; radiometric; 1 µM): 95%

CNC(=O)c1cc(Oc2ccc(NC(=O)Nc3ccc(Cl)c(C(F)(F)F)c3)cc2)ccn1
inhibition (enzyme activity; inhibitor; 10 µM): -6%

COc1cc2ncnc(Nc3ccc(Oc4ccccc4)cc3C)c2cc1OC
inhibition (enzyme activity; inhibitor; 1 µM): 1%

CCCS(=O)(=O)Nc1ccc(F)c(C(=O)c2c[nH]c3ncc(-c4ccc(Cl)cc4)cc23)c1F
inhibition (enzyme activity; inhibitor; 1 µM): < 10%

COc1cc2c(Nc3ccc(Br)cc3F)ncnc2cc1OCC1CCN(C)CC1
remaining signal (cell-free assay; 0.5 µM): 101%

CC(C)(O)[C@H]1CC[C@H](Nc2ccc3ncc(-c4cccc(C(F)(F)F)c4)n3n2)CC1
remaining activity (enzyme activity; inhibitor; 1 µM): 72.3%

Cc1c(C(=O)O)cc(-c2ccc(C3CCNCC3)cc2)c2ccc(-c3ccc(C(F)(F)F)cc3)cc12
remaining binding (cell-free assay; competition with immobilised ligand; 1 µM): 100%

Cc1ccc(Nc2nccc(N(C)c3ccc4c(C)n(C)nc4c3)n2)cc1S(N)(=O)=O
inhibition (enzyme activity; inhibitor; 10 µM): 88%

C[C@H](c1ccnc(Nc2nc3ccc(-c4cc(N(C)C)ncn4)cc3[nH]2)c1)N1CCN(C(=O)CC(F)(F)F)CC1
remaining binding (binding; competition with immobilised ligand; 0.1 µM): 31%

Cc1ccc(C(=O)NCc2ccsc2)cc1C#Cc1cn(C(C)C)c2ncnc(N)c12
activity vs control (enzyme activity; inhibitor; 1 µM): 91%

CN1CC(Oc2cnc(C#N)cc2-c2ccn3nc(NC(=O)C4CC4)cc3c2)C1
inhibition (enzyme activity; inhibitor; 1 µM): 1%

CN(C)C1CCN(CC#Cc2nn(C3CCCC3)c3nc(NCc4ccccc4)ncc23)C1 (centres unmarked)
inhibition (enzyme activity; inhibitor; FRET; 0.1 µM): 2%

O=C1NC(=O)c2cc(Nc3ccc(F)cc3)c(Nc3ccc(F)cc3)cc21
remaining signal (cell-free assay; 0.5 µM): 98.8%

O=C(N1CCS(=O)(=O)CC1)N1C[C@H](c2ccc(OC(F)(F)F)cc2)C[C@H](c2nc(C3CC3)no2)C1
remaining binding (cell-free assay; competition with immobilised ligand; 1 µM): 100%

Nc1nc(Nc2ccccc2)sc1C(=O)c1c(F)cccc1F
remaining activity (enzyme activity; inhibitor; 10 µM): 37%

O=C(Nc1cnn(-c2csc(C(=O)NC3COC3)c2)c1)Nc1c(F)cccc1Cl
remaining activity (enzyme activity; inhibitor; 5 µM): 90.3%

CC(=O)N1CCC(c2ccc(C(=O)NC3=NCCN3)cc2C(F)(F)F)CC1
remaining binding (cell-free assay; competition with immobilised ligand; 1 µM): 100%

Cc1cnc(NC2CCOCC2)nc1-n1cnc(C(=O)NC(CN)c2cc(F)cc(Cl)c2)c1 (centres unmarked)
remaining activity (enzyme activity; inhibitor; radiometric; 1 µM): 94%

Cn1nc(C(=O)NCc2ccc(C(=O)O)cc2)cc1-c1ccc2[nH]ccc2c1
remaining binding (cell-free assay; competition with immobilised ligand; 0.1 µM): 81%

O=C(CSc1nc2nccnc2c(=O)n1CCc1ccccc1)Nc1nccs1
inhibition (enzyme activity; inhibitor; 10 µM): 7%

Nc1nc(NC2CCCCC2)sc1C(=O)c1ccccc1
remaining activity (enzyme activity; inhibitor; 10 µM): 91%

CNc1cccc2cc(C(=O)Nc3ccc(C(=O)O)cc3)c(=O)[nH]c12
inhibition (enzyme activity; inhibitor; 10 µM): 4%

O=C(Nc1cnn(-c2csc(C(=O)NC3COC3)c2)c1)Nc1ccccc1Cl
remaining activity (enzyme activity; inhibitor; 5 µM): 101%

CCS(=O)(=O)c1cc2cc(C[C@](O)(CC(C)(C)c3ccc(F)cc3C(N)=O)C(F)(F)F)[nH]c2cn1
remaining binding (cell-free assay; competition with immobilised ligand; 1 µM): 100%

CN(c1ncccc1CNc1nc(Nc2ccc3c(c2)CC(=O)N3)ncc1C(F)(F)F)S(C)(=O)=O
inhibition (enzyme activity; inhibitor; 1 µM): 91.7%

O=C(O)[C@H]1[C@H](Cn2nnc3ccccc3c2=O)CC[C@@H]1C(=O)c1ccc(OCCC2CCOCC2)cc1
remaining binding (cell-free assay; competition with immobilised ligand; 1 µM): 76%

Cn1c(=O)n(-c2ccc(C(C)(C)C#N)cc2)c2c3cc(-c4cnc5ccccc5c4)ccc3ncc21
remaining activity (enzyme activity; inhibitor; 10 µM): 72%

CS(=O)(=O)N1CCCC(NC(=O)[C@H](CCC2CCCCC2)NC(=O)c2ccc(CNc3ncnc4c3nnn4-c3ccccc3)cc2)C1 (some centres unmarked)
remaining binding (cell-free assay; competition with immobilised ligand; 0.1 µM): 88%

FC(F)(F)Oc1cccc(-c2cnc3ccc(-c4ccncc4)nn23)c1
activity vs control (enzyme activity; inhibitor; radiometric; 1 µM): 72%
